The EternaBench riboswitch data

Tested on: MS2 coat protein
Test: apparent Kd, MS2 coat protein; higher = weaker binding; RNA-MaP array
In short: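 Designed RNAs were transcribed on an Illumina sequencing chip from sequenced DNA templates. They were incubated at room temperature with fluorescently labeled MS2 coat protein at 1.5 nM to 3 μM, for 0.8–1.5 h at the lowest to 10–20 min at the highest concentrations, in Tris-HCl pH 7.5 buffer with KCl, MgCl2, BSA, DTT, tRNA and Tween20, with or without input ligand. Apparent Kd is the median of per-cluster binding-curve fits. Designs measured on fewer than 10 clusters were excluded.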

[1] = designed as: OFF switch for flavin mononucleotide, no ligand
[2] = ligand present: flavin mononucleotide, designed as: OFF switch for flavin mononucleotide
[3] = designed as: ON switch for flavin mononucleotide, no ligand
[4] = ligand present: flavin mononucleotide, designed as: ON switch for flavin mononucleotide

Sequence	apparent Kd [1] [nM]	apparent Kd [2] [nM]	apparent Kd [3] [nM]	apparent Kd [4] [nM]	further results
UCAAGCAUGGAGAAGGCCCGGGUUGACACGUCGGGAGGAUAUCCAGACUCACAUGAGGAUCACCCAUGUUAUUGCGGCGACUCC	40.3	57			
CUCCCAAACAAGAAGGGCGUCGAGUACGGUGAACUUGCCACAUAACAUGAGGAUCACCCAUGUACGCAGGAUAUUGGAGCGUUU	138	234			
AGACCGGCUCAGGAUAUGUACAGGACAUACUCAACAGAAGGGAGUACAUGAGGAUCACCCAUGUCUGGGUAGAU	488	371			
CCUAGACAUGAGGAUCACCCAUGUUAUUGUCUUCAAGGAUAUCGAUGUCUCUCAUAGGCACGAGAAGGUGACUCCU			85.2	67.1	
AUUGCCCAAGGAUAUCUAUUUAGAAACAUGAGGAUCACCCAUGUCAUAAUGUUAGGCUCAAGAGAAGGUGGAAGCU	8.33	8.37			
ACGUGGGUAACCAAGGAUAUAUUUACACCCACAUGAGGAUCACCCAUGUUCUUGCAGGCAUAUAAAUAGAAGGUGGAAACGCAGUG			379	129	
UUUAUACAUGAGGAUCACCCAUGUGAGGAUAUAAAGGCGGACACUGCUGUCGAUCGCUUUAGAAGGCACUGGAU	15.8	20			
GCUACCACCGCAGGAUAUAAUCGGACACUCGUAGCGUUGCGAACAUGAGGAUCACCCAUGUCUAUUUAGAAGGGCGCAUGGGAU			78.8	42.6	
ACGGUAGGCUAGAAGGCCCGGACUCGCCCAGAGGGAGGAUAUAGCAUUGGCGUACUACAUGGCACAUGAGGAUCACCCAUGUAA	35.4	30.6			
UGGAAGAUUGAAGGAUAUCCGGUCAAUUAAUAUGGAGAAGGUCAAUAUAUGGACAUGAGGAUCACCCAUGUAGAGUCAACUCGA			38.5	26.8	
ACGGGUGACAAGAAGGGCUAGGUAACAUGCCGUAGACUAGAAUAACAUGAGGAUCACCCAUGUAAGCAGGAUAUUGUAUAAUAA			156	52.8	
CCCACAAGCACGGCCGCCACUAUAUUAAUUACUGUCCUAGAACAUGAGGAUCACCCAUGUUAAUGUAGGACCGGGUGCGGGCCCG					apparent Kd (designed as: OFF switch for tryptophan, no ligand): 9.57 nM; apparent Kd (ligand present: tryptophan, designed as: OFF switch for tryptophan): 12.8 nM
GACUGGAGGAGAGGAUAUGCAAAGACUCUAUUCGCAGAAGGCUCGUGCGGUCAACAUGAGGAUCACCCAUGUCUGGCGACAUGC	6.26	8.62			
GAGCUAUCAGGAUAUACAUGAGGAUCACCCAUGUUUUUUGGAAUCAAGAGGAAUCAAUGUAGAAGGGAUCUCGA	21.8	28.2			
AUGUAACAUGAGGAUCACCCAUGUAAGGAUAUGCAACAAAACUCUGAAUCGUAAGUUCGCAGAAGGUACAUUAG	28.4	27.3			
UGGCACAAGUUAGGAUAUAGCACUUCUGUAAAGCUAGAAGGAACGUUGCACAUGAGGAUCACCCAUGUCAGUAAUUGAUAUGUA	10.1	12.6			
GUACAGGAGGAAGGAUAUAAUGCACAUGAGGAUCACCCAUGUAAGAGGAAAUCACCAUAACUGAUUUAGAAGGACCAGCAAAAC	12	11.3			
AAACUACGACAUGAGGAUCACCCAUGUACUCCGCUAACUACACAGGAUAUAGUGAGGCCAGAGCUCUAGAAGGGUGUUAAUACG			40.3	28.2	
AACAAAUGGGAAGGAUAUCGUUACAUGAGGAUCACCCAUGUCUACCUUGGGAGCGGUAGCUAUGUCGAGAAGGUCCAUGCGCGA			394	84.1	
AACGGCUGCGCGUAGGAUAUGGCCCAUCCAACAUGAGGAUCACCCAUGUGCCACGAUGAGACUUCCCAGAAGGACGGUGCGAUGAG			18.4	11.6	
GCUAGUAGAGAGAAGGAGCUUGAAUAUUUAGCGCUAGGAUAUCUUCGGUAGCCGUAGAGCAUACAUGAGGAUCACCCAUGUCCG			52.7	27.8	
UAGUACAUGAGGAUCACCCAUGUCGGAGGUCGAGGACCGGUACGGCCGCCACUCGGUCAUGCCCUACGAUACGACAGGAAUCUGU					apparent Kd (designed as: ON switch for tryptophan, no ligand): 22.2 nM; apparent Kd (ligand present: tryptophan, designed as: ON switch for tryptophan): 16.8 nM
UAGGUUCUAGUUUCUGCACAUGAGGAUCACCCAUGUUUAGUAAAGGAUAUCACGGUAAGUCGACGUGAGAAGGUUACGUUAGGG	33.6	37			
